# High-throughput results (PubChem BioAssay)
# Rows were chosen to be rich in hits. Some 1.5% of all compounds tested hit in one or more screens of this group.
# PKD1 kinase inh – inhibitors of human PKD1 kinase. Q15139. PKD1 kinase fluorescence polarization assay. inhibition, % (no concentration beside the values). 200,000 compounds, 0.056% hits. AID 797; in the data active = inhibition above about 50%
# PP5 inh – PP5 (human) phosphatase inhibition; P53041; inhibition, % at 6.7 µM; purified PP5c, OMFP substrate fluorescence; 320,000 compounds, 0.18% hits;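 active = inhibition above the campaign's mean inhibition across all tested compounds plus 3 SD, cut at about 9.5% in these data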
# p97 ATPase inh – blocks human p97 ATPase activity; P55072; 220,000 compounds, 0.42% hits; inhibition, % at 8 µM; recombinant p97 ATPase, Kinase-Glo ATP luminescence, 3 h; in the data active = inhibition above about 15%
# Hsp70 activator – Hsp70 transcriptional activation, primary screen. AID 1203. 200,000 compounds, 0.04% hits. activation, % at 10 µM. HeLa Hsp70 promoter luciferase reporter, luminescence; scaled: vehicle 0, proteasome-inhibitor control 100%;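 active = activation above the mean across all tested compounds plus 3 SD, cutoff set per campaign, cut at about 5.5% in these data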
# RBBP9 inh – human RBBP9 hydrolase inhibition. recombinant RBBP9, FP-Rh probe fluorescence polarization. AID 1515. inhibition, % at 7.94 µM. 220,000 compounds, 0.2% hits. O75884;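 active = inhibition above the campaign mean of all tested compounds plus 3 SD, cut at about 14% in these data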
# Target sequence (O75884 whole entry, looked up): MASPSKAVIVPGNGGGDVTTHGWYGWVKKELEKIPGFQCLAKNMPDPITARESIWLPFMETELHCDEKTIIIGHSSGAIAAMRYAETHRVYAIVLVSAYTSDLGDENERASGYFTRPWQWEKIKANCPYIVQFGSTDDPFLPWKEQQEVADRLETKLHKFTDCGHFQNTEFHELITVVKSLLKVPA
#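 System: RBBP9 protein | Quantity: 2.5 µM RBBP9 dispensing solution, before mixing | Reagent: FP-Rh probe, 375 nM dispensing solution | Timing: Enzyme-compound preincubation 30 min, then probe labeling 45 min, 25 °C | Measured by: Fluorescence polarization | Read-out: % inhibition | Replication: One well per compound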
# PP1 inh – PP1-alpha (human) inhibition in PP5 counter-screen | P62136 | purified PP1alpha, OMFP fluorescence | inhibition, % at 6.7 µM | 320,000 compounds, 0.9% hits | AID 2235;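 active = inhibition above the mean inhibition of all tested compounds plus 3 SD, computed separately for each screening campaign, cut at about 15% in these data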
# RBBP9 confirm – human RBBP9 inhibition, confirmation | shares compounds with RBBP9 inh | recombinant RBBP9, FP-Rh probe fluorescence polarization | inhibition, % at 7.94 µM | 410 compounds, 36% hits;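 active = inhibition above the hit cutoff derived for the primary screen, cut at about 15% in these data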
# Numbers stand for hits; n = inactive; x = no result shown.
SMILES,PKD1 kinase inh,PP5 inh,p97 ATPase inh,Hsp70 activator,RBBP9 inh,PP1 inh,RBBP9 confirm
CC(=O)c1ccc(OC(=O)C2CC(=O)N(c3cccc(C)c3)C2)cc1 (stereo unspecified),n,n,n,n,16.2,n,n
Cc1cccc(CCNS(=O)(=O)c2ccc3c(c2)NC(=O)CS3)c1,x,n,x,x,x,n,x
CCOc1ccc(C(=O)NNC(=O)CCNC(=O)c2ccc(Br)cc2)cc1OC,x,n,x,x,x,n,x
CC1(C)Cc2c(sc(/N=C/N3CCCC3)c2C#N)C(C)(C)N1,n,n,n,n,n,n,x
COC(=O)c1ccc2c(c1)NC(=O)C1CCCN21 (stereo unspecified),x,n,x,x,x,n,x
OC(CNC1Cc2ccccc2C1)COc1ccc(F)cc1 (stereo unspecified),x,n,n,x,15.3,n,n
Fc1ccc(OCCOCCN2CCNCC2)cc1,x,n,x,x,x,n,x
COc1cc(OC)c2cc(C(=O)N/N=C/c3cccc(OC)c3O)[nH]c2c1,x,n,n,x,15.8,n,32.4
CCOc1cc(C(=O)NC(C)C2CC3CCC2C3)cc(OCC)c1OCC (stereo unspecified),x,n,x,x,x,n,x
COc1ccc(OC)c(NC(=O)c2cccnc2Sc2cc(C)ccc2C)c1,n,n,n,n,41,n,n
Cc1ccc(NS(=O)(=O)c2cccc(C(=O)N3CCCCCC3)c2)cc1,x,n,x,x,x,n,x
COc1ccccc1/C=C/C=N/Nc1cccc(C(=O)O)c1,x,n,x,x,x,n,x
O=C(CSc1nnc2ccccn12)N1CCOCC1,n,n,n,n,14.4,n,n
Cc1ccc(S(=O)(=O)NCCC(=O)N2CCN(Cc3ccccc3)CC2)cc1,n,n,n,n,29.1,n,n
CC(=O)C(C(C)=O)c1c(Cl)c(O)c(O)c2c(C(=O)c3ccccc3)coc12,n,n,n,n,26,n,34
Cc1cccc(N2CCN(C(=O)Cn3sc4nc(C)cc(C)c4c3=O)CC2C)c1 (stereo unspecified),n,n,n,n,19,n,34
COc1ccc(C(=O)O/N=C(\C)c2nccs2)cc1,n,n,n,n,18.7,n,39.5
CC1(c2ccc(OC(F)F)cc2)NC(=O)N(CC(=O)N2c3ccccc3NC(=O)C2(C)C)C1=O (stereo unspecified),x,n,x,x,x,n,x
CS(=O)(=O)N(CC(=O)Nc1cccnc1)c1ccc2c(c1)OCO2,n,n,n,n,14,n,n
Clc1cccc2sc(-c3nnc(-c4ccccc4)o3)c(Cl)c12,n,n,n,n,20,n,n
COc1cccc(NC(=O)Cn2c(=O)n(-c3ccccc3)c(=O)c3oc4ccccc4c32)c1,n,n,n,n,16,n,n
CC(C)C1=CC2=CCC3C(C)(C(=O)O)CCCC3(C)C2CC1 (stereo unspecified) (tested in a mixture with another compound),x,n,x,x,x,n,x
CCOC(=O)Cc1nn(C)c(=O)c2ccccc12,n,n,n,n,16,n,n
Cc1nc2scc(-c3ccccc3)c2c(=O)n1N=C1C=CC(=O)C=C1,n,x,n,n,48.7,x,58.9
N#Cc1ccc(-c2ccccc2)nc1SCC(=O)c1cc2ccccc2oc1=O,n,n,n,n,30.3,n,n
SMILES,PKD1 kinase inh,PP5 inh,p97 ATPase inh,Hsp70 activator,RBBP9 inh,PP1 inh,RBBP9 confirm
CNCc1ccccc1Sc1cc(O)ccc1O,n,n,n,n,17.9,n,83.8
OC(CNCC1CCCO1)Cn1c2ccc(Cl)cc2c2cc(Cl)ccc21 (stereo unspecified),n,n,n,n,n,n,x
Cc1cc(C)c2c(c1)NC(C(=O)O)C1CC=CC21 (stereo unspecified),x,n,x,x,x,n,x
COC(=O)c1sc2nc(-c3ccco3)ccc2c1N,n,n,n,n,22.1,n,32.1
O=C(c1ccccc1)N1CCN(c2ccc(N3CCOCC3)nn2)CC1,x,n,x,x,x,n,x
CC(=O)N1c2ccc(S(=O)(=O)NCCC(=O)Nc3ccc(C)c(F)c3)cc2CC1C (stereo unspecified),x,n,x,x,x,n,x
Cc1ccc(OCC(=O)NC2CCS(=O)(=O)C2)c([N+](=O)[O-])n1 (stereo unspecified),x,n,x,x,x,n,x
CCc1ccc(S(=O)(=O)Nc2cc(SCC(=O)O)c(O)c3ccccc23)cc1,n,n,n,n,n,n,x
